Shown are actives, neighbours in structure and some others; about 1.4% of the full set was active somewhere.
STAT3 blocker – STAT3 signaling inhibition. U3A cells, IL-6 STAT3-luciferase reporter, luminescence; host cell line lacks STAT1. 190,000 tested, 0.89% active. AID 862. inhibition, % at 5.5 µM;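 active means inhibition above the mean inhibition across all screened compounds plus 3 SD, cut at about 44% in these data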;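 further: 0% = DMSO only wells and 100% = 100 µM nifuroxazide control wells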
PERK inh – inhibitors of human PERK kinase | CHO PERK-DD fusion, SEAP luminescence translation reporter | 220,000 tested, 0.17% active | AID 1416 | inhibition, % at 5.6 µM;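 active means inhibition above the mean inhibition of all tested compounds plus 3 SD, set separately per screening campaign, cut at about 2.9% in these data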;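 further: PERK kinase domain activated by AP20187 dimerizer at 100 nM; 0% = DMSO with dimerizer and 100% = rapamycin at 8.4 µM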
Target sequence (Q9NZJ5 whole entry, looked up, the tested form may be a part): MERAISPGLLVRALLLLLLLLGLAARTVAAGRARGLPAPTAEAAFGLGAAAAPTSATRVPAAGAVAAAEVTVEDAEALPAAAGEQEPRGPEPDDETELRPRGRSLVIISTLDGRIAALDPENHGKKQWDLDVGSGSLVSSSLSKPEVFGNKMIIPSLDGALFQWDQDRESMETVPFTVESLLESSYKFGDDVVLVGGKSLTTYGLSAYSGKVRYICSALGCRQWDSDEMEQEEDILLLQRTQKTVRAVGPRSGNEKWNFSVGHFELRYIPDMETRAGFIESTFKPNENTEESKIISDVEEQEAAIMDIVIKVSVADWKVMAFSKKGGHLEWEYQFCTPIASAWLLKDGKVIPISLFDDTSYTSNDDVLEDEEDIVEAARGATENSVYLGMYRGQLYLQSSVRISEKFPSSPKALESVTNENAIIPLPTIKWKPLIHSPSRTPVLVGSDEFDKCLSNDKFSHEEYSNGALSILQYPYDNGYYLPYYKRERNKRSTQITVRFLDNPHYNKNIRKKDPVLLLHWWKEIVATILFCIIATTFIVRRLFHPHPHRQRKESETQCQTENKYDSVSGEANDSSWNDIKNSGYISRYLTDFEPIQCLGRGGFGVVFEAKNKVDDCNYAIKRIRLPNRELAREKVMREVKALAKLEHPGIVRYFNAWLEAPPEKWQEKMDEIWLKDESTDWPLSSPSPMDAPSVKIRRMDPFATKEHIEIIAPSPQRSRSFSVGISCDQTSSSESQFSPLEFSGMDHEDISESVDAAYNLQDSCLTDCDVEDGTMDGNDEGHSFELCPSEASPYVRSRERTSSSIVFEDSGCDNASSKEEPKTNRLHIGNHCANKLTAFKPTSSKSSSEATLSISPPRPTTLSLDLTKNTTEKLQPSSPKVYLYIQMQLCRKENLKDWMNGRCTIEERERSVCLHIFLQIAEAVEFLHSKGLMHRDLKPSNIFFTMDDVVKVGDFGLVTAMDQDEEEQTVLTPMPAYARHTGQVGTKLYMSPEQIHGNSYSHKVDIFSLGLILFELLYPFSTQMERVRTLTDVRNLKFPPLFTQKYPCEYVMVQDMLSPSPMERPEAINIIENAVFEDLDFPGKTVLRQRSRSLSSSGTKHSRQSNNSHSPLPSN
STAT1 blocker – inhibitors of IFN-gamma induced STAT1 signaling; NIH 3T3 STAT1-luciferase reporter, luminescence; AID 920; 200,000 tested, 0.35% active; inhibition, % at 5.5 µM;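 active means inhibition above a set limit, the mean inhibition across all tested compounds plus 3 SD, cut at about 34% in these data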;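 further: 0% = IFN-gamma with DMSO and 100% = IFN-gamma with 300 µM nifuroxazide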
STAT3 activator – increases IL-6 driven STAT3 reporter signal | activation (% of control), % at 5.6 µM | 190,000 tested, 0.91% active | U3A cells, IL-6 STAT3-luciferase reporter, luminescence; 100% = signal with IL-6 EC80 alone;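 active means activation above the screen-wide mean of compound activation plus 3 SD, cut at about 130% in these data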;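 further: 0% = background luminescence of wells with medium and substrate only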
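Material: STAT1-lacking human U3A cells, STAT3 luciferase reporter | Benchmarks: IL-6-only wells as 100% reference | Probe or stimulus: IL-6 (33 ng/mL) | Timing: Compound 1 h, then IL-6 6 h at 37 °C | Detection: Luminescence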
Platelet DG rel – modulates dense granule release in human platelets; human platelet-rich plasma, SFLLRN dense granule ATP release, luminescence; inhibition, %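 (compounds screened at 7.5 µM in platelet-rich plasma)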; 300,000 tested, 0.22% active; AID 1663;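 active means mean replicate score, as percent of positive control, at or above 50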
The depositor's hits bear a star; . = no result shown.

SMILES	STAT3 blocker	PERK inh	STAT1 blocker	STAT3 activator	Platelet DG rel
Cc1cccc(C2c3[nH]c4ccccc4c3CCN2C(=O)CN2CCOC2=O)n1 (stereo not drawn)	-37	0	5	134*	6
CCc1ccc(NC(=S)Nc2cc(OC)c(NC(=O)C(C)C)cc2OC)cc1	4	0	11	100	-2
Clc1nc2c(-c3ccccc3)nnn2c2ccccc12	.	0	.	.	5
O=c1c2ccccc2nc2n1CC/C2=C\c1ccccc1[N+](=O)[O-]	-65	1	1	157*	.
COCCNC(=O)c1c[nH]n2c(=O)cc(C3CCN(C(=O)OC(C)(C)C)CC3)nc12	9	3.8*	4	100	15
Cc1cc(/C=C2\SC(=S)N(Cc3ccco3)C2=O)c(C)n1-c1cccnc1	-21	1	6	117	-7
CN(C)c1ccc(-c2nn3c(-c4ccc(Cl)cc4)nnc3s2)cc1	3	0	-10	103	-3
CC(=O)c1cn(CC(=O)Nc2ccc(C)cc2)c2ccccc12	57*	1	14	51	8
CCCCc1c(C)nc2c(OC)cccc2c1SCC(=O)O	.	4.2*	.	.	-5
COc1ccccc1NS(=O)(=O)c1cccc(C(=O)OCC(=O)Nc2cc(C)on2)c1	2	0	2	102	10
CC(C)(C)c1ccc(C(=O)NC(=S)NNC(=O)c2cccs2)cc1	24	0	0	81	52*
COc1ccc(-n2nc3cc(C)c(N)c(Br)c3n2)cc1	-69	-1	-73	165*	30
CN(C)c1ccc(N/C=C/C(=O)c2ccc(F)cc2)cc1	36	0	-10	73	95*
CCN1CCN(C(=O)c2cc(COc3ccc(C(C)=O)cc3OC)on2)CC1	.	.	.	.	-9
COc1ccccc1NC(=O)NC1(C(=O)N2CCOCC2)CCCCC1	.	.	.	.	42
COc1ccc(OC)c(NC(=O)CN(Cc2ccc(F)cc2)C2CCCCC2)c1	.	.	.	.	4
CC(C)c1ccc(NC(=O)C2=NNC(=O)CC2)cc1	.	1	.	.	-28
O=C(CN1CCOCC1)N/N=C/c1cc2ccccc2nc1Cl	12	1	-1	96	-36
O=C(Nc1cccc(O)c1)c1cc(-c2ccc3c(c2)OCO3)on1	.	.	.	.	95*
c1ccc(Cc2nn3c(COc4ccccc4)nnc3s2)cc1	-34	0	-9	134*	-4
Cc1sc(NC(=S)NC(=O)CCc2ccccc2)c(C(N)=O)c1C	-62	1	-15	156*	.
Cn1cc(CN2CCC(CO)CC2)c(-c2ccc(Oc3ccccc3)cc2)n1	-3	-2	0	109	1
CCc1ccc(NSc2ccccc2[N+](=O)[O-])cc1	25	3.2*	12	85	9
c1ccc2[nH]c(-c3ccc4c(c3)OCO4)nc2c1	.	.	.	.	73*
CCc1ccn2cc(-c3ccc4c(c3)OCO4)nc2c1	.	0	.	.	50*
SMILES	STAT3 blocker	PERK inh	STAT1 blocker	STAT3 activator	Platelet DG rel
COC(=O)c1c(C)[nH]c(C(C)=O)c1C	12	3.0*	2	94	13
CCOC(=O)c1c(NC(=O)/C=C/c2ccc3c(c2)OCO3)sc(C)c1CC	2	-1	8	105	54*
O=[N+]([O-])c1cn(Cc2ccc(Cl)cc2)cn1	-1	0	-6	105	0
O=C(NCCC1=CCCCC1)C1CC(=O)N(Cc2ccccc2)C1 (stereo not drawn)	.	.	.	.	1
CCOC(=O)CSc1nnc(NC(=O)CCc2ccccc2)s1	.	.	.	.	2
CC(C)CC(=O)NC(C)C(c1cccs1)N1CCOCC1 (stereo not drawn)	.	2	.	.	-1
COc1ccccc1C(=O)O/N=C(\N)c1ccccn1	.	1	.	.	3
CN1CCSc2ccc(C(=O)NCc3ccccc3F)cc21	.	.	.	.	73*
CCCCSc1nc(CCC)cc(=O)[nH]1	-8	-1	1	107	-10
CCSc1nc2c([nH]c3ccccc32)c(=O)n1C	-8	2	-2	111	-6
COc1ccc(OCc2nc(-c3ccc(F)c(F)c3)cs2)cc1	.	3.3*	.	.	-2
O=C(NC(=S)Nc1ccc(Cl)cn1)c1cccs1	-48	1	-105	151*	5
Cc1ncc(CN2CCC(N3CCC(C(=O)N4CCCC4)CC3)CC2)s1	.	.	.	.	55*
Cc1ccc2c(c1)C(c1ccccc1)N(C(=O)c1ccc(Br)o1)CC(=O)N2 (stereo not drawn)	-38	-1	8	135*	-1
COc1ccc(-n2c(-c3ccc(Cl)cc3)c[n+]3c2CCCCC3)cc1	.	1	.	.	-2
O=C(Nc1ccc2ccccc2n1)Nc1ccccc1F	.	.	.	.	-7
Cc1nc(NCc2ccco2)c2c3c(sc2n1)CCC3	-76	0	-54	167*	-1
COC(=O)N/N=C/c1c[nH]c2ccccc12	-35	0	-6	132	15
Cc1ccc(S(=O)(=O)N(Cc2ccc(Cl)cc2)c2ccccc2C(=O)NCc2ccco2)cc1	-2	0	-2	107	-8
COc1ccc(-c2cn3ccccc3n2)cc1	.	0	.	.	41
COCCCNC(=O)c1ccccc1-c1cc(C)no1	.	1	.	.	-18
COc1cc([N+](=O)[O-])cc2sc(NC(=O)C3CC3)nc12	19	0	-5	88	4
Nc1cc2sc(-c3ccc(C(=O)O)cc3)nc2cc1Cl	36	0	-8	71	77*
Cc1cccc(N(C(=O)c2csnn2)C(C(=O)NC2CCCCC2)c2ccccn2)c1C (stereo not drawn)	.	.	.	.	-5
CC(=O)c1ccc2noc(-c3cccc(C)c3)c2c1	8	1	-23	94	1
SMILES	STAT3 blocker	PERK inh	STAT1 blocker	STAT3 activator	Platelet DG rel
Cc1ccc(C2CC(C(F)(F)F)n3nc(C(=O)NCc4c(C)nn(C)c4C)c(Cl)c3N2)cc1 (stereo not drawn)	60*	-1	59*	55	-15
Cc1c(N=NC2=C(O)CC(C)(C)CC2=O)c(=O)n(-c2ccccc2)n1C	6	1	2	100	4
CC(=O)C1C(c2ccco2)c2c(noc2C)CC1(C)O (stereo not drawn)	-2	3.0*	-3	102	-2
O=C(NC1CCCc2ccccc21)c1cn2ccccc2n1 (stereo not drawn)	-1	0	9	106	-3
CC1(C)Cc2c(sc3nc(NCCN4CCOCC4)n4ncnc4c23)CO1	18	-1	3	87	52*
COc1ccc(NC(=O)CSc2nc(N)c3cc4c(nc3n2)CC(C)(C)OC4)cc1	.	3.2*	.	.	3
COc1ccc(N2CCN(S(=O)(=O)c3cn(C)cn3)CC2)cc1	.	.	.	.	-1
O=C(CN1C(=O)NC2(CCCCC2)C1=O)Nc1ccc2c(c1)CCC2	-34	1	-22	134*	1
O=C(NCCCN1CCOCC1)/C(=C/c1ccco1)NC(=O)c1ccccc1	.	.	.	.	-3

High-throughput results deposited in PubChem BioAssay by several laboratories.
